Laboratory results from PMC3726261 (Cancer, 2012).

Assays:
PPAR response element = settings: cited from earlier work
[1] = in vivo; cited from earlier work
adiponectin = assay: Plasma adiponectin; type: in vivo, human
In short: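 Blood was drawn at baseline (before cycle 1) and every 3 weeks thereafter from patients with advanced solid malignancies given oral drug twice daily at 0.10–1.15 mg in 21-day cycles. Plasma adiponectin was quantified by solid-phase quantitative sandwich enzyme immunoassay. A population pharmacokinetic/adiponectin model using data from every patient defined the dose–response relation and predicted the increase relative to pretreatment.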

[2] = test system: metastatic or advanced solid malignancy; assay: Tumor response; type: in vivo, human
[3] = Pharmacokinetics: plasma R-150033 by LC-MS/MS after oral efatutazone; type: in vivo, human
In short: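 Adults with advanced solid malignancies took oral doses twice daily in 21-day cycles, in cohorts of 3 to 6 at 0.10–1.15 mg. Plasma was sampled at baseline and 0.5, 1, 2, 3, 4, 6 and 8–10 h after the first dose on day 1 of cycles 1 and 2. Active metabolite R-150033 was measured by validated LC-MS/MS. AUC, Cmax and Tmax were derived; accumulation was AUC0-tau/AUC0–12, and steady state was judged from trough levels.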

[4] = test system: human colorectal tumor xeno-grafts; settings: human colorectal tumor xeno-grafts in nude rodents; cited from earlier work
cancer cell growth = settings: inhibition of cancer cell growth; cited from earlier work
[5] = test system: human pancreatic and anaplastic thyroid tumor-cell cultures; settings: cited from earlier work
[6] = PPAR response element activation
[7] = Patient 0020, Myxoid liposarcoma, 0.75 mg

Cc1cc(Oc2ccc3nc(COc4ccc(CC5SC(=O)NC5=O)cc4)n(C)c3c2)cc(C)c1N (stereo not shown) [Efatutazone]
Potency relative to rosiglitazone (PPAR response element; [6]): at least 50 ×
Potency relative to troglitazone (PPAR response element; [6]): ≥ 500 ×
PPAR subtype selectivity of transcription activation (PPAR response element; background statement, no reference given): selectively activates PPARγ-mediated transcription with little effect on other PPAR subtypes
Tolerability of single dose [1]: well tolerated
Change in adiponectin levels (adiponectin; after 4 weeks of treatment at all dose levels): increased
Predicted increase in adiponectin expression levels relative to pretreatment (adiponectin; at optimal dose, population-based pharmacokinetic/adiponectin modeling): > 90%
No. of patients with stable disease or partial response ([2]; 0.10 mg cohort (n = 6)): 3
Treatment duration in patients with SD/PR, Maximum ([2]; 0.10 mg cohort (n = 6)): 294 days
Treatment duration in patients with SD/PR, Median ([2]; 0.10 mg cohort (n = 6)): 67.0 days
Treatment duration in patients with SD/PR, Minimum ([2]; 0.10 mg cohort (n = 6)): 66 days
No. of patients with stable disease or partial response ([2]; 0.15 mg cohort (n = 3)): 2
Treatment duration in patients with SD/PR, Maximum ([2]; 0.15 mg cohort (n = 3)): 178 days
Treatment duration in patients with SD/PR, Median ([2]; 0.15 mg cohort (n = 3)): 176.0 days
Treatment duration in patients with SD/PR, Minimum ([2]; 0.15 mg cohort (n = 3)): 173 days
No. of patients with stable disease or partial response ([2]; 0.25 mg cohort (n = 4)): 0
No. of patients with stable disease or partial response ([2]; 0.35 mg cohort (n = 3)): 1
Treatment duration in patients with SD/PR, Maximum ([2]; 0.35 mg cohort (n = 3)): 84 days
Treatment duration in patients with SD/PR, Median ([2]; 0.35 mg cohort (n = 3)): 84.0 days
Treatment duration in patients with SD/PR, Minimum ([2]; 0.35 mg cohort (n = 3)): 84 days
No. of patients with stable disease or partial response ([2]; 0.50 mg cohort (n = 6)): 3
Treatment duration in patients with SD/PR, Maximum ([2]; 0.50 mg cohort (n = 6)): 336 days
Treatment duration in patients with SD/PR, Median ([2]; 0.50 mg cohort (n = 6)): 126.0 days
Treatment duration in patients with SD/PR, Minimum ([2]; 0.50 mg cohort (n = 6)): 74 days
No. of patients with stable disease or partial response ([2]; 0.75 mg cohort (n = 3)): 1
Treatment duration in patients with SD/PR, Maximum ([2]; 0.75 mg cohort (n = 3)): 690 days
Treatment duration in patients with SD/PR, Median ([2]; 0.75 mg cohort (n = 3)): 690.0 days
Treatment duration in patients with SD/PR, Minimum ([2]; 0.75 mg cohort (n = 3)): 690 days
No. of patients with stable disease or partial response ([2]; 1.15 mg cohort (n = 3)): 1
Treatment duration in patients with SD/PR, Maximum ([2]; 1.15 mg cohort (n = 3)): 84 days
Treatment duration in patients with SD/PR, Median ([2]; 1.15 mg cohort (n = 3)): 84.0 days
Treatment duration in patients with SD/PR, Minimum ([2]; 1.15 mg cohort (n = 3)): 84 days
Patients with stable disease lasting ≥60 days ([2]; 10 of 27 evaluable patients): 37%
Number of sustained partial responses ([2]; 27 evaluable patients): 1
No. of patients with stable disease or partial response ([2]; Overall (N = 27)): 11
Treatment duration in patients with SD/PR, Maximum ([2]; Overall (N = 27)): 690 days
Treatment duration in patients with SD/PR, Median ([2]; Overall (N = 27)): 126.0 days
Treatment duration in patients with SD/PR, Minimum ([2]; Overall (N = 27)): 66 days
Treatment Duration ([2]; Patient 0001, Thymoma, 0.10 mg, stable disease): 67 days
Treatment Duration ([2]; Patient 0002, Carcinoma of unknown origin, 0.10 mg, stable disease): 66 days
Treatment Duration ([2]; Patient 0005, Cancer of the peritoneum, 0.10 mg, stable disease): 294 days
Treatment Duration ([2]; Patient 0007, Colorectal carcinoma, 0.15 mg, stable disease): 173 days
Treatment Duration ([2]; Patient 0015, Carcinoma of unknown origin, 0.35 mg, stable disease): 84 days
Treatment Duration ([2]; Patient 0017, Colorectal carcinoma, 0.50 mg, stable disease): 126 days
Treatment Duration ([2]; Patient 0018, Colorectal carcinoma, 0.50 mg, stable disease): 74 days
Time on therapy of patient with sustained partial response ([2]; Patient 20, metastatic myxoid liposarcoma): 690 days
Nadir reduction in tumor size ([2]; Patient 20, metastatic myxoid liposarcoma, June 2009): approximately 49%
Best response (RECIST) [2, 7]: partial response
Treatment Duration [2, 7]: 690 days
Fluorodeoxyglucose uptake (PET/CT) ([2]; Patient 20, November 2008): no fluorodeoxyglucose uptake in the remaining tumors
Treatment Duration ([2]; Patient 0022, Cancer of the appendix, 1.15 mg, stable disease): 84 days
Treatment Duration ([2]; Patient 0024, Carcinoma of unknown origin, 0.50 mg, stable disease): 336 days
Treatment Duration ([2]; Patient 2001, Leiomyosarcoma, 0.15 mg, stable disease): 178 days
Median overall survival ([2]; in vivo): 283 days
Median time to disease progression ([2]; in vivo): 51 days
Median treatment duration for patients with SD or PR ([2]; in vivo): 126 days
Dose proportionality of exposure (AUC and Cmax) ([3]; 0.10 to 1.15 mg twice daily, single and multiple doses): approximately dose proportional
Time to steady-state levels ([3]; based on trough plasma concentrations, twice daily): by week 1 of cycle 2
Growth of tumor xenografts [4]: inhibits
Potency relative to rosiglitazone (cancer cell growth): at least 50 ×
Potency relative to troglitazone (cancer cell growth): ≥ 500 ×
Proliferation of tumor-cell cultures [5]: inhibits proliferation
